Data published in ChEMBL document CHEMBL3259628, “Discovery of novel 2-((pyridin-3-yloxy)methyl)piperazines as α7 nicotinic acetylcholine receptor modulators for the treatment of inflammatory disorders” (J Med Chem, 2014).
The source made the active and inactive calls. The rule behind the calls is not given here.

How the values were obtained:
[1] = molecular target: Acetylcholine receptor; alpha1/beta1/delta/gamma (Homo sapiens) (UniProt P02708+P07510+P11230+Q07001); assay: Inhibition of alpha1beta1gammadelta nAChR (unknown origin) at 10 uM; type: protein-complex assay
How it was run: (§1)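 Receptor, ion channel and transporter binding panel run at Cerep in duplicate. Percent inhibition measured at 10 μM compound.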

[2] = molecular target: T1, 5-hydroxytryptamine receptor 3A (Homo sapiens) (UniProt P46098); assay: Inhibition of 5-HT3 receptor (unknown origin) at 10 uM; how it was run: as §1
T1 sequence (whole entry): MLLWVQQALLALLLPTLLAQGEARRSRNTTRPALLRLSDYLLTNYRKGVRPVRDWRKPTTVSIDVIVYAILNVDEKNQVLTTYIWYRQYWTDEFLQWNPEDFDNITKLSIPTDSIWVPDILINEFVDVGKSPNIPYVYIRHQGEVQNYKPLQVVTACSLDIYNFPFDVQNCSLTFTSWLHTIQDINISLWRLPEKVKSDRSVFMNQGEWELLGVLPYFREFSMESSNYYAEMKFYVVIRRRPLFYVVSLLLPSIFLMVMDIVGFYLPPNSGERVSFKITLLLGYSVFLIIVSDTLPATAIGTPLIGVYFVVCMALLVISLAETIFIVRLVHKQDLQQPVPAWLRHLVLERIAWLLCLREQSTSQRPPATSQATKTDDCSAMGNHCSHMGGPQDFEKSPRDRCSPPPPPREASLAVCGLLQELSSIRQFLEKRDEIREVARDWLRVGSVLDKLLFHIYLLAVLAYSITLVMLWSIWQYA

[3] = molecular target: T2, Neuronal acetylcholine receptor; alpha4/beta2 (Homo sapiens, UniProt P17787+P43681); assay: Inhibition of human alpha4beta2 nAChR at 10 uM by binding assay
[4] = molecular target: Neuronal acetylcholine receptor subunit alpha-7 (Rattus norvegicus, UniProt Q05941); assay: Inhibition of biotinylated alpha-bungarotoxin binding to alpha7 nAChR in rat PC12 cells by FACS analysis; type: cell-based, PC-12
Sequence of Neuronal acetylcholine receptor subunit alpha-7 (Rattus norvegicus, UniProt Q05941) (Q05941 whole entry): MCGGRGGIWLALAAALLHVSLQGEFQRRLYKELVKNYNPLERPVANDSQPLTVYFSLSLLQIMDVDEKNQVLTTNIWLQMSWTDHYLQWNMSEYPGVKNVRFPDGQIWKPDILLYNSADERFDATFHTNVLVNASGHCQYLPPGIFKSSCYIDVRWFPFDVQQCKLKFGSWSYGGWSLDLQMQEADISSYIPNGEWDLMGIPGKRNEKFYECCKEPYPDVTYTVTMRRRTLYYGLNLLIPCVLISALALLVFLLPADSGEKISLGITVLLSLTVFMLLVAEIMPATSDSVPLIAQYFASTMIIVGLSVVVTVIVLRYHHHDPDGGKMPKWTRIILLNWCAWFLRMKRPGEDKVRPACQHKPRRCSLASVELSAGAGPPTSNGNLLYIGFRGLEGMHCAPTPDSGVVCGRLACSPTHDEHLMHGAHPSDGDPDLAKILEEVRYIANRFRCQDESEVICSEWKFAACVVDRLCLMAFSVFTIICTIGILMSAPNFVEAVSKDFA
How it was run: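 Rat PC12 cells in binding buffer (PBS, 1.0% FBS, 0.02% sodium azide), 0.1% DMSO; biotinylated α-bungarotoxin 10 nM final, 1 h at room temperature; nonspecific binding defined with 1.5 μM unlabeled toxin. After washing, phycoerythrin-streptavidin 1.0 μg/mL final, 15 min in the dark; read by FACS. Screened at 10 and 1 μM, then eight-point 3-fold dilution IC50; mean of two or more experiments.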

[5] = Clearance in mouse at 1 mg/kg, iv; type: ADME, organism-based; set-up: dose 1 mg/kg, route intravenous; settings: in vivo
[6] = system: Mus musculus; assay: (§2) Antiinflammatory activity against ovalbumin-induced allergic lung inflammation BALB/c mouse model assessed as reduction in total blood cells in brochoalveolar lavage fluid at 1 mg/kg, po qd administered on day 29 to 31 post ovalbumin challenge measured 8 hrs post last challenge relative to vehicle-treated control; type: functional
How it was run: (§3)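 Balb/c mice sensitized with ovalbumin by IP injection on days 1 and 14, then challenged intranasally with 100 μg ovalbumin on days 29, 30 and 31. Compound in saline given orally starting 30 min before each challenge; groups of six mice. Sham groups were saline-sensitized and allergen-challenged. BAL taken 8 h after the last challenge, with differential cell counts on slides.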

[7] = system: Mus musculus; assay: as §2, with “neutrophils” for “total blood cells”; type: functional; settings: Bronchoalveolar lavage; how it was run: as §3
[8] = system: Mus musculus; assay: as §2, with “in eosinophils” for “in total blood cells”, “at 5” for “at 1”; type: functional, organism-based; set-up: dose 5 mg/kg; how it was run: as §3
[9] = Half life in mouse at 5 mg/kg, po; type: ADME, organism-based; set-up: dose 5 mg/kg, route oral; settings: in vivo
[10] = molecular target: CYP3A4 (Homo sapiens, UniProt P08684); assay: Inhibition of CYP3A4 (unknown origin) at 10 uM; type: ADME
Sequence of CYP3A4 (P08684 whole entry, canonical isoform): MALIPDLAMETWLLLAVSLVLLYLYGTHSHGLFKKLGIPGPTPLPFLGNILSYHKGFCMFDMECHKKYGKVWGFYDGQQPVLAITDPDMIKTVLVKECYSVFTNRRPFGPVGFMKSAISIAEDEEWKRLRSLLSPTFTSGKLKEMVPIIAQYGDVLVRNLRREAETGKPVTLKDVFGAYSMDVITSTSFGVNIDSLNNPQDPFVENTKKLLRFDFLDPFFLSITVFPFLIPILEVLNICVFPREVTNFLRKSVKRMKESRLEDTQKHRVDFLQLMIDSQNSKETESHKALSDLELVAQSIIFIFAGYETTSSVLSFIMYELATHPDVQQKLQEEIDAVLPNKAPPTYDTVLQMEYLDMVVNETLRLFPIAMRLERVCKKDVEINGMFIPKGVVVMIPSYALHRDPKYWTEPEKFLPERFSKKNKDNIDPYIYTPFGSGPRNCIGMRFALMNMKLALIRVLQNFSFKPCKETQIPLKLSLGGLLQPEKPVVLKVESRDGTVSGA
How it was run: (§4)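 Each of five Cyp isoforms assayed with single probe substrates rather than a substrate cocktail. Run in duplicate at Cerep. IC50 lines come from a 5-concentration titration curve.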

[11] = molecular target: T3, Neuronal acetylcholine receptor subunit alpha-7 (Homo sapiens, UniProt P36544); assay: Agonist activity at human alpha7 nAChR expressed in Xenopus oocytes by voltage clamp method; type: cell-based
T3 sequence (P36544 whole entry): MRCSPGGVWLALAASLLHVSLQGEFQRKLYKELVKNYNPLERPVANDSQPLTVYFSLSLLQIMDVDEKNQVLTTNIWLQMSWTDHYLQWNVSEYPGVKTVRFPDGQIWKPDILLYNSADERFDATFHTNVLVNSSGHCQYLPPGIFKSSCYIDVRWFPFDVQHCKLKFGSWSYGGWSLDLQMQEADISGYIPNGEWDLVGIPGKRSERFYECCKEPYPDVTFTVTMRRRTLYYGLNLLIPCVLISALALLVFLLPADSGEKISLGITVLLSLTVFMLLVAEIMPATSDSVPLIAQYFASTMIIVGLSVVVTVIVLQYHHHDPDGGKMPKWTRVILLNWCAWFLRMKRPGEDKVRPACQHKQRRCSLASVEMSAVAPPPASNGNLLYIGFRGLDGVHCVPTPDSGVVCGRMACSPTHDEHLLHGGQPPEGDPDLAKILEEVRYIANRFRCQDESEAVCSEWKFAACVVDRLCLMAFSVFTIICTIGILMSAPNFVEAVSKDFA

[12] = Cmax in mouse at 5 mg/kg, po; type: ADME, organism-based; set-up: dose 5 mg/kg, route oral; settings: in vivo
[13] = molecular target: T4, CYP1A2 (Homo sapiens, UniProt P05177); assay: Inhibition of CYP1A2 (unknown origin) at 10 uM; type: ADME; how it was run: as §4
T4 sequence (P05177 whole entry): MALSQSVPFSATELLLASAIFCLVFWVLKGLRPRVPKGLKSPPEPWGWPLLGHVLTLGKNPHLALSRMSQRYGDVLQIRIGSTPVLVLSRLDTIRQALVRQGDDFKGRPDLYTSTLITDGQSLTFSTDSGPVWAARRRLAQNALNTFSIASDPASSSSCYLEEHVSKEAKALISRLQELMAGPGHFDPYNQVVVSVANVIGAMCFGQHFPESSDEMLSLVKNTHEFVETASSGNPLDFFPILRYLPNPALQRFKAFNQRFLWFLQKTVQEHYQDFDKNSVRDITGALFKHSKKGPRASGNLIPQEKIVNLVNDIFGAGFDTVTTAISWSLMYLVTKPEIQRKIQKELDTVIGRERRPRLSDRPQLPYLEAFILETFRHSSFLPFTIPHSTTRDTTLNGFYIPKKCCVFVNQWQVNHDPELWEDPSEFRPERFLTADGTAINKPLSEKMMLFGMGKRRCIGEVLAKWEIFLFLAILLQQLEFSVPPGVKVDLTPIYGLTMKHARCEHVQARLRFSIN

[14] = molecular target: CYP2D6 (Homo sapiens, UniProt P10635); assay: Inhibition of CYP2D6 (unknown origin) at 10 uM; type: ADME; how it was run: as §4
Sequence of CYP2D6 (P10635 whole entry): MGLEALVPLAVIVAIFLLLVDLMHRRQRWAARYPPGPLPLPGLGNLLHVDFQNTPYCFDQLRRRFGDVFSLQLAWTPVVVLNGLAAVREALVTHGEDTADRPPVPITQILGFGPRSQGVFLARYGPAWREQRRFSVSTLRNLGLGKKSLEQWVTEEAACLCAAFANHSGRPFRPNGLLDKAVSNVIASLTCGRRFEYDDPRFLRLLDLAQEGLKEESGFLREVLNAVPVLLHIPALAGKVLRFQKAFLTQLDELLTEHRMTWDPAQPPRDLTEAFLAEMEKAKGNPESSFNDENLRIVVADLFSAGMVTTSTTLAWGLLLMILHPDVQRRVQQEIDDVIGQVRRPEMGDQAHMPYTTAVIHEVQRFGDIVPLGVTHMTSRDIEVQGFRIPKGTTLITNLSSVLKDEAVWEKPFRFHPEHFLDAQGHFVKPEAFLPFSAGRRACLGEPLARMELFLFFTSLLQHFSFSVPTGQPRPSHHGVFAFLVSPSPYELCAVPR

[15] = Half life in mouse at 1 mg/kg, iv; type: ADME, organism-based; set-up: dose 1 mg/kg, route intravenous; settings: in vivo
[16] = molecular target: T2, Neuronal acetylcholine receptor; alpha4/beta2; assay: Inhibition of human alpha4beta2 nAChR by binding assay
[17] = molecular target: CYP2C9 (Homo sapiens, UniProt P11712); assay: Inhibition of CYP2C9 (unknown origin) at 10 uM; type: ADME; how it was run: as §4
Sequence of CYP2C9 (P11712 whole entry): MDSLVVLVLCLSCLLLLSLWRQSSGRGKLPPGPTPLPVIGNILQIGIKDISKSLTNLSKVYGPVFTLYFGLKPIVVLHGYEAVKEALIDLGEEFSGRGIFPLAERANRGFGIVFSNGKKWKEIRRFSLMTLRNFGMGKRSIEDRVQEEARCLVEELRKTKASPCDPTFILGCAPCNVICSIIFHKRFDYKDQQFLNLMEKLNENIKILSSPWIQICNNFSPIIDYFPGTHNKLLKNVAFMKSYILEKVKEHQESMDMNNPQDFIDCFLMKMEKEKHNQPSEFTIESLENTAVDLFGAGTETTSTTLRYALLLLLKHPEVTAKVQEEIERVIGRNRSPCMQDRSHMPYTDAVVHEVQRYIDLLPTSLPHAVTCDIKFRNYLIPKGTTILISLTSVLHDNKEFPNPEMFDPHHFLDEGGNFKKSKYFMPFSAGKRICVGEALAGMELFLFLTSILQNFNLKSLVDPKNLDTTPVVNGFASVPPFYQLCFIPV

[18] = molecular target: T3, Neuronal acetylcholine receptor subunit alpha-7; settings: 300 uM
[19] = Oral bioavailability in mouse at 5 mg/kg; type: ADME, organism-based; settings: in vivo
[20] = system: Mus musculus; assay: as §2, with “at 5” for “at 1”; type: functional; how it was run: as §3
[21] = molecular target: CYP2C19 (Homo sapiens, UniProt P33261); assay: Inhibition of CYP2C19 (unknown origin) at 10 uM; type: ADME; how it was run: as §4
Sequence of CYP2C19 (P33261 whole entry): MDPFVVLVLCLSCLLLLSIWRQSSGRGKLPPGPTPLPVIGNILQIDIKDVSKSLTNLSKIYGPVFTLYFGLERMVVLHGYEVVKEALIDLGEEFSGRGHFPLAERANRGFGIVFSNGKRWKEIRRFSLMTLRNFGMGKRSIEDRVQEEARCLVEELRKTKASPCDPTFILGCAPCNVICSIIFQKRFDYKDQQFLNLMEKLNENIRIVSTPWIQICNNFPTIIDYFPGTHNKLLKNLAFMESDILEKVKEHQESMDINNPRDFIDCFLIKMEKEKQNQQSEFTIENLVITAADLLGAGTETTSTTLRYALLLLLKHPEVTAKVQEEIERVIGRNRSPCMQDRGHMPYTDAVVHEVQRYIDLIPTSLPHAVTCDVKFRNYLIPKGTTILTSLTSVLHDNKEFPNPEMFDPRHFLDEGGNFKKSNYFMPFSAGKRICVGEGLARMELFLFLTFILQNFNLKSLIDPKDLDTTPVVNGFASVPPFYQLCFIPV

[22] = system: Mus musculus; assay: as §2, with “eosinophils” for “total blood cells”; type: functional; how it was run: as §3
[23] = molecular target: T2, Neuronal acetylcholine receptor; alpha4/beta2; assay: Agonist activity at human alpha4beta2 nAChR expressed in Xenopus oocytes by voltage clamp method; type: cell-based
[24] = system: Mus musculus; assay: as §2, with “in neutrophils” for “in total blood cells”, “at 5” for “at 1”; type: functional; settings: Bronchoalveolar lavage; how it was run: as §3
[25] = molecular target: Adenosine receptor A2a (Homo sapiens) (UniProt P29274); assay: Inhibition of adenosine A2a receptor (unknown origin) at 10 uM; how it was run: as §1
Sequence of Adenosine receptor A2a (Homo sapiens) (P29274 whole entry): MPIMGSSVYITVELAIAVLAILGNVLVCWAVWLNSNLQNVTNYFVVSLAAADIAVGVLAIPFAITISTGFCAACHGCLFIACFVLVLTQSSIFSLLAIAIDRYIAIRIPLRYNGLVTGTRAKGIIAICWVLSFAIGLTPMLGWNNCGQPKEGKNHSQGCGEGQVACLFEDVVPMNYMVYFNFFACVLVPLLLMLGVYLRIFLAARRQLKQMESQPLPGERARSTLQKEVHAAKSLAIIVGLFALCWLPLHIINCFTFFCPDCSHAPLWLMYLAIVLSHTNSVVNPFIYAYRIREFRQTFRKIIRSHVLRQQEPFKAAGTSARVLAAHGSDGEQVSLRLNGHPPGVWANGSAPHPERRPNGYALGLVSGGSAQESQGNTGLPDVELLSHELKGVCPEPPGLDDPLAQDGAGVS

[26] = molecular target: hERG (KCNH2) (Homo sapiens, UniProt Q12809); assay: Inhibition of human ERG at 1 uM by whole-cell voltage clamp assay
Sequence of hERG (KCNH2) (Q12809 whole entry): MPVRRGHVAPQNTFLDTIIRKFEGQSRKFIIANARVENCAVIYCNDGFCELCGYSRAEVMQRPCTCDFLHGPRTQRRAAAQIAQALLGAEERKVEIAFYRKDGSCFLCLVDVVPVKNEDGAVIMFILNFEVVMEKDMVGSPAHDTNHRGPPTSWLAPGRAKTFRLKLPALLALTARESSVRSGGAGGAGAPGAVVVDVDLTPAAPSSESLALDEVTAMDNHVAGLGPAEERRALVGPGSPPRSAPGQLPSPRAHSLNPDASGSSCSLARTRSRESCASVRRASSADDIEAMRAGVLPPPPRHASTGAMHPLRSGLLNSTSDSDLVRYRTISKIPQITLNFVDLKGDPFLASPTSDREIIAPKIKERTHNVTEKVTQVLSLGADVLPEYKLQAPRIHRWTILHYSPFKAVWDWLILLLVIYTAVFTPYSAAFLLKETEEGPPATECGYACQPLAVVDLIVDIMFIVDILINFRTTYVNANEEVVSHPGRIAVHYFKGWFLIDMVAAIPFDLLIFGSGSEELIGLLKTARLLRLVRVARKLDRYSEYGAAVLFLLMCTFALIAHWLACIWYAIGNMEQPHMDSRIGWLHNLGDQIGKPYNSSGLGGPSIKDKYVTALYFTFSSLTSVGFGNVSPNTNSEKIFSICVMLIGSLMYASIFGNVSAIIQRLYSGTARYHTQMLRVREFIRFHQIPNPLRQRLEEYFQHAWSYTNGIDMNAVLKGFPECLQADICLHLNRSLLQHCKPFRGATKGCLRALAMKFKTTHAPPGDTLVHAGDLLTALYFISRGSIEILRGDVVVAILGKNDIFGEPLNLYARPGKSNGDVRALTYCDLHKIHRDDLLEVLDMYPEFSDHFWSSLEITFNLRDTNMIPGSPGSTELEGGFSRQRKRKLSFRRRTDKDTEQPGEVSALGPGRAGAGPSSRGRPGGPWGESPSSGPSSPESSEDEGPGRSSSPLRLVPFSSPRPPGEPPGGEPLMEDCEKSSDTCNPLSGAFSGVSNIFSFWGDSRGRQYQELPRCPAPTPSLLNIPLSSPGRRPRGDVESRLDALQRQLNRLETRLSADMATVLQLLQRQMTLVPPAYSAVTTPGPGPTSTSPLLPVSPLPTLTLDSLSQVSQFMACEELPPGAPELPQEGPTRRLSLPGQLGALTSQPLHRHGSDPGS

[27] = system: Mus musculus; assay: as §2, with “neutrophils” for “total blood cells”, “bid” for “qd”; type: functional; settings: Bronchoalveolar lavage; how it was run: as §3
[28] = system: Mus musculus; assay: as §2, with “eosinophils” for “total blood cells”, “bid” for “qd”; type: functional; how it was run: as §3
[29] = molecular target: T2, Neuronal acetylcholine receptor; alpha4/beta2; assay: Agonist activity at alpha4beta2 nAChR (unknown origin)

SMILES	inhibition [1] [%]	inhibition [2] [%]	inhibition [3] [%]	IC50 [4] [nM]	inhibition at 10 µM [10] [%]	inhibition at 10 µM [13] [%]	inhibition at 10 µM [14] [%]	inhibition at 10 µM [17] [%]	inhibition at 10 µM [21] [%]	inhibition at 1 µM [26] [%]	further results
Brc1ccc2oc(N3CCNC[C@@H]3COc3cccnc3)nc2c1	-3	100	96	67							
Cl.c1cncc(OC[C@H]2CNCCN2c2nc3ncccc3o2)c1	1	43		5.5	5	25	1	22	9		clearance [5]: 72 mL/min/kg; inhibition in vivo at 1 mg/kg [6]: 60%; inhibition in vivo at 1 mg/kg [7]: 90%; inhibition [8]: inactive; half-life [9]: 98 min; EC50 [11]: 200 nM; Cmax [12]: 2530 nM; half-life [15]: 19 min; IC50 [16]: 58 nM; Emax [18]: 85%; bioavailability [19]: 50%; inhibition in vivo at 5 mg/kg [20]: 60%; inhibition in vivo at 1 mg/kg [22]: 64%; Activity [23]: inactive; inhibition in vivo at 5 mg/kg [24]: 78%; inhibition [25]: 50%
COc1ccc2nc(N3CCNC[C@@H]3COc3cccnc3)sc2c1	9	99	83	46	49	63	50	33	78	36	
COc1ccc(NC(=O)N2CCNC[C@H]2COc2cccnc2)cc1	2	7		18000							inhibition [27]: inactive; inhibition [28]: inactive
c1cncc(OC[C@@H]2CCN2)c1											Ki [29]: 0.052 nM
c1cncc(OCC2CNCCN2c2nc3ccccc3o2)c1 (racemic)	-2	95	89	106	17	36	87	20	24	22	
Fc1cccc2sc(N3CCNCC3COc3cccnc3)nc12 (racemic)	20	99	53	17	75	63	60	28	60	19	
